Measurements collected from several papers.
Each line is one published result; the experiments were not run side by side. ≈ marks a conversion by molar mass, not a printed value.

CC(C)S(=O)(=O)n1c(N)nc2ccc(/C(=N/O)c3ccccc3)cc21  EC50 (Enterovirus B; viral replication, inhibitor; Vero 76, B3): < 0.01 µM
COC(=O)c1cc(-c2cccc(NC(=O)Nc3ccc(C)cc3)c2)on1  MIC (Acinetobacter baumannii; microbial growth, broth dilution; BAA1605): > 64 µg/mL
CC1CCC2(CC1)SC(C)C(=O)N2NC(=O)c1[nH]c2ccc(Cl)cc2c1-c1ccccc1 (stereo not shown)  EC50 (Enterovirus B; viral replication, inhibitor; Vero, B4): > 100 µM
CO[C@H]1/C=C/O[C@@]2(C)Oc3c(C)c(O)c4c(O)c(c(/C=N/N5CCN(C)CC5)c(O)c4c3C2=O)NC(=O)/C(C)=C\C=C\[C@H](C)[C@H](O)[C@@H](C)[C@@H](O)[C@@H](C)[C@H](OC(C)=O)[C@@H]1C  MIC (Acinetobacter baumannii; microbial growth, broth dilution; ATCC19606; drug-resistant strain): 1 µg/mL (≈ 1.22 µM)
C=C1CC[C@H](O)C/C1=C/C=C1\CCC[C@]2(C)[C@@H]([C@H](C)/C=C/[C@H](C)C(C)C)CC[C@@H]12  EC50 (Hepatitis C virus; viral replication, inhibitor, luciferase; GETYPE2A; 5 days, replicon): 13 µM
Cc1c(NN=C(C#N)C2=NC(=O)CS2)c(=O)n(-c2ccccc2)n1C  inhibition zone (Acinetobacter baumannii; microbial growth, well diffusion; 100000 µg/mL): 27 mm
CC1CCC2(CC1)SCC(=O)N2NC(=O)c1[nH]c2ccc(Cl)cc2c1-c1ccccc1 (stereo not shown)  EC50 (Enterovirus B; viral replication, inhibitor; Vero, B4): > 100 µM
Cc1cc(/C=C2\Sc3ccccc3N2CCCN2CCCCC2)c2ccccc2[n+]1C.[I-]  MIC (Acinetobacter baumannii; microbial growth, broth dilution; ATCC19606; drug-resistant strain): 64 µg/mL
CC(=O)C1=C(O)C(CC(C)C)NC1=O (stereo not shown)  MIC (Proteus mirabilis; microbial growth; ATCC25933): > 200 µg/mL
COC(=O)c1cc(-c2cccc(NC(=O)Nc3cccc(C(F)(F)F)c3)c2)on1  MIC (Acinetobacter baumannii; microbial growth, broth dilution; BAA1605): > 64 µg/mL
CC1(C)S[C@@H]2[C@H](NC(=O)[C@H](N)c3ccccc3)C(=O)N2[C@H]1C(=O)O  MIC (Acinetobacter baumannii; microbial growth, broth dilution; ATCC19606; drug-resistant strain): 64 µg/mL (≈ 183 µM)
CC1CC(C)(C)CC2(C1)SCC(=O)N2NC(=O)c1[nH]c2ccc(Cl)cc2c1-c1ccccc1 (stereo not shown)  EC50 (Enterovirus B; viral replication, inhibitor; Vero, B4): > 100 µM
COC(=O)c1cc(-c2cccc(NC(=O)Nc3ccc(F)c(F)c3)c2)on1  MIC (Acinetobacter baumannii; microbial growth, broth dilution; BAA1605): > 64 µg/mL
C=C1/C(=C\C=C2/CCC[C@]3(C)[C@@H]([C@H](C)CCCC(C)(C)O)CC[C@@H]23)C[C@@H](O)C[C@@H]1O  EC50 (Hepatitis C virus; viral replication, inhibitor, luciferase; BM4-5, GETYPE1B; 72 h, replicon): 3.19 µM
COC(=O)c1cc(-c2cccc(NC(=S)Nc3ccc(C)cc3)c2)on1  MIC (Acinetobacter baumannii; microbial growth, broth dilution; BAA1605): > 64 µg/mL
COc1nc(N)nc2c1ncn2[C@@H]1O[C@H](COP(=O)(N[C@@H](C)C(=O)OCC(C)(C)C)Oc2cccc3ccccc23)[C@@H](O)[C@@]1(C)O (stereo partly shown)  EC90 (Hepatitis C virus; viral replication, inhibitor; GETYPE1A; 96 h, replicon): 0.004 µM
CC1CCCC2(C1)SC(C)C(=O)N2NC(=O)c1[nH]c2ccc(Cl)cc2c1-c1ccccc1 (stereo not shown)  EC50 (Enterovirus B; viral replication, inhibitor; Vero, B4): > 100 µM
CCCCCCNC(=S)Nc1cccc(-c2cc(C(=O)OC)no2)c1  MIC (Acinetobacter baumannii; microbial growth, broth dilution; BAA1605): > 64 µg/mL
CC1CCN(CCCN2/C(=C/c3cc[n+](C)c4ccccc34)Sc3ccccc32)CC1.[I-]  MIC (Acinetobacter baumannii; microbial growth, broth dilution; ATCC19606; drug-resistant strain): 16 µg/mL
O=C(NN1C(=O)CSC12CCCCC2)c1[nH]c2ccc(Cl)cc2c1-c1ccccc1  EC50 (Enterovirus B; viral replication, inhibitor; Vero, B4): > 100 µM
C=C1CC[C@H](O)C/C1=C/C=C1\CCC[C@]2(C)[C@@H]([C@H](C)CCCC(C)C)CC[C@@H]12  EC50 (Hepatitis C virus; viral replication, inhibitor, luciferase; BM4-5, GETYPE1B; 5 days, replicon): 3.8 µM
COC(=O)c1cc(-c2cccc(NC(=S)Nc3ccc(OC)cc3)c2)on1  MIC (Acinetobacter baumannii; microbial growth, broth dilution; BAA1605): > 64 µg/mL
CC1SC2(CCCC2)N(NC(=O)c2[nH]c3ccc(Cl)cc3c2-c2ccccc2)C1=O (stereo not shown)  EC50 (Enterovirus B; viral replication, inhibitor; Vero, B4): > 100 µM
C[n+]1c(/C=C/c2ccc(O)cc2)cc(/C=C2\Sc3ccccc3N2CCCN2CCCC2)c2ccccc21.[I-]  MIC (Acinetobacter baumannii; microbial growth, broth dilution; ATCC19606; drug-resistant strain): > 64 µg/mL
COC(=O)c1cc(-c2cccc(NC(=O)Nc3c(C)cccc3C)c2)on1  MIC (Acinetobacter baumannii; microbial growth, broth dilution; BAA1605): > 64 µg/mL
CC1SC2(CCCCC2)N(NC(=O)c2[nH]c3ccc(Cl)cc3c2-c2ccccc2)C1=O (stereo not shown)  EC50 (Enterovirus B; viral replication, inhibitor; Vero, B4): > 100 µM
COC(=O)c1cc(-c2cccc(NC(=O)Nc3ccc(Cl)cc3)c2)on1  MIC (Acinetobacter baumannii; microbial growth, broth dilution; BAA1605): > 64 µg/mL
CCCC1CCC2(CC1)SCC(=O)N2NC(=O)c1[nH]c2ccc(Cl)cc2c1-c1ccccc1 (stereo not shown)  EC50 (Enterovirus B; viral replication, inhibitor; Vero, B4): > 100 µM
